Screening data as filed in PubChem BioAssay.
SMARCA2 act: SMARCA2 (BRM) function activators, primary screen, cell-based, luminescence, high throughput | AID 652017, 2013 | MG213 cells, MMTV-luciferase reporter, dexamethasone, overnight | activation, % at 9.1 µM | hit rate 1% among 370,000; in the data active = activation above about 7.8%;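 note: 0% = vehicle wells and 100% = reference activator wells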
AHR act: AHR activators, primary screen, cell-based, luminescence, luciferase reporter, human; Aryl hydrocarbon receptor (Homo sapiens), P35869; AHR-responsive luciferase reporter cells; activation, % at 5 µM; hit rate 2.5% among 320,000; in the data active = activation above about 47%;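 note: 0% = vehicle wells and 100% = reference agonist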
Lipid droplet: inhibitors of hepatocyte lipid droplet formation, primary screen, imaging, high-throughput imaging, BODIPY stain; AML12 mouse hepatocytes, oleate lipid droplets; inhibition, % at 6.5 µM; hit rate 0.4% among 240,000; AID 1656, 2009;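 active = lipid droplet intensity inhibited by at least 50%, with more than 500 cells counted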
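Assay system: AML12 mouse liver cells | Compound dosing: One dose, 6.5 µM compound | Read-out basis: Droplet intensity reduction, % inhibition | Measured by: Fluorescence imaging, 20x objective, two fields per well | Schedule: Overnight treatment with compound plus oleate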
Yeast superoxide: reduction of superoxide in aged yeast, primary screen, HTS; superoxide response (% of plate mean), % at 10 µM; S. cerevisiae aged cells, superoxide DHE fluorescence; stronger effect = lower value; hit rate 0.18% among 330,000;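 active = superoxide response under a set limit, about three screen SD below normal, cut at about 65% in these data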;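 note: yeast aged for seven days with compound at 30 °C before DHE staining; 100% = average MFI of all compound-treated wells on the plate with controls excluded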
SR-BI DiI inh: inhibitors of SR-BI mediated HDL lipid uptake, primary screen, ldlA[mSR-BI] cells, fluorescence, single point. ldlA[mSR-BI] CHO cells, DiI-HDL uptake fluorescence, 3 h. inhibition, % at 12.5 µM. hit rate 0.96% among 320,000;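 active = mean replicate inhibition of at least 70% and a set share of replicates each scoring 70 or more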;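 note: 0% = median of neutral control wells and 100% = median of positive control wells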
Target sequence (Q61009 whole entry, looked up): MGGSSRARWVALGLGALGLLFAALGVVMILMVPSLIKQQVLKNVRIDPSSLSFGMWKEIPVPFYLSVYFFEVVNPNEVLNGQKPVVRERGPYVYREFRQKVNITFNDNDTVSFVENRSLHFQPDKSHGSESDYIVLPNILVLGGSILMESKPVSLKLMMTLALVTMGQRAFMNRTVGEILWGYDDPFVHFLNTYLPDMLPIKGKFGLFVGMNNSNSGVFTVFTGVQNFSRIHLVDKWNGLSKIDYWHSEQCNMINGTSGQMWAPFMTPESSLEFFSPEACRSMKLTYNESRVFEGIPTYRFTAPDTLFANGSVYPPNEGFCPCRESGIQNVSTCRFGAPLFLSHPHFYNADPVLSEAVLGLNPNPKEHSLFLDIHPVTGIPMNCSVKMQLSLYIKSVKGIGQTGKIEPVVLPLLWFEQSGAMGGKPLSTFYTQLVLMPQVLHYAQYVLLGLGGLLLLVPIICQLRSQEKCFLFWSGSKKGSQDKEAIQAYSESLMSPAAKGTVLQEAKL
SR-BI uptake up: activators of SR-BI mediated DiI-HDL uptake, primary screen, ldlA[mSR-BI] CHO cells, DiI fluorescence; hit rate 0.096% among 320,000; activation, % at 12.5 µM; 3 h; 100 = double the neutral-control signal; AID 504775, 2011;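 active = mean replicate activation of at least 60% and every replicate at or above 60%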;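 note: 0% = median plate neutral-control signal and 100% = twice that signal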
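Assay system: LDL receptor-deficient CHO ldlA cells overexpressing murine SR-BI / Medium: BSA-supplemented, HEPES-buffered Ham's F12, pH 7.4 / Probe or stimulus: DiI-labelled HDL at 10 µg/mL final / Timing: compound with DiI-HDL co-incubation, 3 h at 37 °C / Technique: bottom-read cell fluorescence after medium removal, ex 550/em 595 nm / Measure: HDL uptake via cellular fluorescence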
* hit, by the source's call. This is a sample that favours compounds with a hit; in the whole collection about 4.3% have one here.

`CC(=O)Nc1ccc(NC(=O)CSc2nnc(-c3ccco3)o2)cc1` gave SMARCA2 act -4.9, AHR act 0.1, Lipid droplet 26.1, Yeast superoxide 99.8, SR-BI DiI inh -16.1 and SR-BI uptake up 16.1.
`O=C(CSC1=NCCN1)NC12CC3CC(CC(C3)C1)C2` gave SMARCA2 act -2.9, AHR act 1.7, Yeast superoxide 89.0, SR-BI DiI inh 73.2* and SR-BI uptake up -73.2.
C/C(=N\NC(=O)c1cccc([N+](=O)[O-])c1)c1ccncc1 was read as SMARCA2 act 3.4, AHR act 78.3*, Lipid droplet -5.9, Yeast superoxide 104.2, SR-BI DiI inh -12.5 and SR-BI uptake up 12.5.
CS(=O)(=O)N1CCC[C@]2(CC[C@H](CCC#N)O2)C1 was read as SMARCA2 act 1.2.
For CCCC(=O)Nc1cc(-c2nnc(OC)c3ccccc23)ccc1N1CCCCC1 the results were AHR act 1.1, Lipid droplet -27.9 and Yeast superoxide 103.0.
COc1ccc(C(=O)Nc2ccc(NC(=O)c3ccccn3)cn2)cc1 was read as SMARCA2 act 3.2, Lipid droplet -4.1, SR-BI DiI inh 59.6 and SR-BI uptake up -59.6.
`CC(C)(C)c1ccc(C(=O)OCC(=O)Nc2cccc(S(=O)(=O)NC3=NCCC3)c2)cc1` gave SMARCA2 act -1.1.
For O=C(Nc1cc(Cl)ccc1-n1cncn1)c1ccc(Br)o1 the results were SMARCA2 act -0.2, AHR act 60.7*, Yeast superoxide 102.2, SR-BI DiI inh -14.4 and SR-BI uptake up 14.4.
CCCc1cc(-c2nc(-c3ccc(Br)cc3)cs2)ccn1 was read as SMARCA2 act -1.5, AHR act 47.2*, Lipid droplet -40.4, Yeast superoxide 84.8, SR-BI DiI inh -41.0 and SR-BI uptake up 41.0.
For CCCCON1C(=O)c2cccc3cccc(c23)C1=O the results were SMARCA2 act 0.6, AHR act 55.7*, Lipid droplet -1.4, Yeast superoxide 101.1, SR-BI DiI inh 27.1 and SR-BI uptake up -27.1.
Screening O=C(Nc1cc(Cl)ccc1-n1cncn1)c1cncc(Br)c1 returned SMARCA2 act -1.8, AHR act 27.9, Yeast superoxide 100.5, SR-BI DiI inh 1.7 and SR-BI uptake up -1.7.
For O=[N+]([O-])c1ccc(/C=N/Nc2nc(N3CCCCC3)nc(N3CCCCC3)n2)cc1 the results were SMARCA2 act -3.1, AHR act 2.2, Lipid droplet 5.5, Yeast superoxide 108.2, SR-BI DiI inh 7.7 and SR-BI uptake up -7.7.
Screening COc1ccc2nc(/N=C/c3c(C)[nH]n(-c4ccc(C)cc4)c3=O)sc2c1 returned SMARCA2 act -2.7, AHR act 51.5*, Lipid droplet -21.3, Yeast superoxide 95.9, SR-BI DiI inh -40.9 and SR-BI uptake up 40.9.
`C/C(=N\NC(=O)c1nnn(-c2nonc2N)c1-c1cccs1)c1cccnc1` gave SMARCA2 act -0.8, AHR act 63.2*, Lipid droplet -1.0, Yeast superoxide 104.3, SR-BI DiI inh -11.6 and SR-BI uptake up 11.6.
Screening COc1cccc(C(=O)Nc2ccc(C(F)(F)F)n(C)c2=O)c1 returned SMARCA2 act 4.9, AHR act 55.8*, Lipid droplet 14.5, Yeast superoxide 90.5, SR-BI DiI inh 3.6 and SR-BI uptake up -3.6.
Cc1nc(NC(=O)/C=C/c2ccc(F)cc2)sc1C(=O)N(C)C was read as SMARCA2 act 2.4, AHR act -0.7, Lipid droplet -3.4, Yeast superoxide 95.0, SR-BI DiI inh 21.1 and SR-BI uptake up -21.1.
`C=CCn1c(COc2ccc(C)cc2)nnc1SCC(=O)Nc1ccc(Oc2ccccc2)cc1` gave SMARCA2 act -4.3.
Screening CCOC(=O)c1c(Nc2ccccc2OCCOC)n[nH]c1C returned SMARCA2 act -5.6, AHR act 48.2*, Lipid droplet -13.2, Yeast superoxide 94.5, SR-BI DiI inh 15.3 and SR-BI uptake up -15.3.
Screening CCOC(=O)c1c(C)nsc1NCc1ccccc1 returned SMARCA2 act -3.3, AHR act -1.5, Yeast superoxide 119.1, SR-BI DiI inh 10.3 and SR-BI uptake up -10.3.
COc1ccc(/C=N/NC(=O)c2cccs2)c2ccccc12 was read as SMARCA2 act 3.9, AHR act 52.7*, Yeast superoxide 101.6, SR-BI DiI inh 11.7 and SR-BI uptake up -11.7.
`CC(=O)Oc1cc2c(cc1Cl)C(c1cccs1)CC1(CC(C)(C)NC(=S)N1)O2` (configuration not stated) gave SMARCA2 act 0.1, AHR act -1.2, Lipid droplet -0.5, Yeast superoxide 113.7, SR-BI DiI inh 75.2* and SR-BI uptake up -75.2.
Screening C/C(=N\NC(=O)c1ccccc1O)c1cccc(NC(=O)c2ccccc2)c1 returned SMARCA2 act 3.8, AHR act 52.6*, Lipid droplet -14.3, Yeast superoxide 106.6, SR-BI DiI inh -2.5 and SR-BI uptake up 2.5.
For CC1=C(C(=O)OCc2ccccc2)C(c2ccccc2)NC(=O)N1 (configuration not stated) the results were SMARCA2 act -0.4, AHR act 2.9, Lipid droplet -0.2, Yeast superoxide 100.1, SR-BI DiI inh 6.8 and SR-BI uptake up -6.8.
Screening CN1[C@@H](Cc2ccccc2)COc2cc(N3CCCC3)ccc2S1(=O)=O returned SMARCA2 act -2.9.
`COc1ccc(-n2nc(C(=O)NCC(=O)N3CCN(c4ccc(F)cc4)CC3)c3ccccc3c2=O)c(OC)c1` gave SMARCA2 act -0.4, AHR act 0.6, Lipid droplet 8.4, Yeast superoxide 89.7, SR-BI DiI inh 60.7 and SR-BI uptake up -60.7.
CCOC(=O)CNC(=O)CSc1nnc(-c2cccs2)o1 was read as SMARCA2 act -5.1.
Screening Cc1nc2c3cc(F)ccc3n(Cc3ccc(F)cc3)c2s1 returned SMARCA2 act -3.3, AHR act 2.2, Lipid droplet 4.7, Yeast superoxide 93.7, SR-BI DiI inh 80.2* and SR-BI uptake up -80.2.
CCC(C)NC(=O)CNc1nnnn1-c1ccccc1 (configuration not stated) was read as SMARCA2 act -0.7.
COc1ccccc1C(=O)N/N=C(\C)c1cccnc1 was read as SMARCA2 act -1.3, AHR act 58.5* and Yeast superoxide 116.0.
